{"data": "Results pooled from the literature", "target": "Proto-oncogene tyrosine-protein kinase ROS (ROS1, Homo sapiens, UniProt P08922)", "note": "Compare with care: the assays were run in different laboratories."}
{"SMILES": "CCOc1cc(-c2nncn2C)ccc1Nc1ncc2cc(C)nc(NCC(C)(C)C)c2n1", "assay": "enzyme activity, inhibitor, FRET", "setting": "1 µM", "quantity": "inhibition", "result": "31%"}
{"SMILES": "CC(C)(C)c1nc(-c2cccc(NS(=O)(=O)c3c(F)cccc3F)c2F)c(-c2ccnc(N)n2)s1", "assay": "enzyme activity, inhibitor, radiometric", "setting": "1 µM", "quantity": "remaining activity", "result": "96%"}
{"SMILES": "F[C@@H]1CCN(c2nccc(-c3cnn4ncccc34)n2)C1", "assay": "binding", "setting": "1 µM", "quantity": "remaining binding", "result": "88%"}
{"SMILES": "CNCc1ccc(-c2cc(-c3nc(-c4ccc(S(=O)(=O)C(C)C)cc4)cnc3N)on2)cc1", "assay": "enzyme activity, inhibitor", "setting": "2 µM", "quantity": "inhibition", "result": "4%"}
{"SMILES": "COc1cc2ncnc(Nc3ccc(Oc4ccccc4)cc3C)c2cc1OC", "assay": "enzyme activity, inhibitor", "setting": "1 µM", "quantity": "inhibition", "result": "4%"}
{"SMILES": "CCOCCn1cc(C(=O)Nc2ccc(-n3nc(-c4cccnc4)cc3C(F)(F)F)cn2)ccc1=O", "assay": "cell-free assay, competition with immobilised ligand", "setting": "1 µM", "quantity": "remaining binding", "result": "100%"}
{"SMILES": "Cc1cnc(NC2CCOCC2)nc1-n1cnc(C(=O)NC(CN)c2cc(F)cc(Cl)c2)c1 (stereo not drawn)", "assay": "enzyme activity, inhibitor, radiometric", "setting": "1 µM", "quantity": "remaining activity", "result": "103%"}
{"SMILES": "Cc1c(NC(=O)c2cc(C(N)=O)nc3cc(F)ccc23)c(C(F)(F)F)nn1Cc1ccc(C#N)cc1", "assay": "cell-free assay, competition with immobilised ligand", "setting": "1 µM", "quantity": "remaining binding", "result": "99%"}
{"SMILES": "O=C1Nc2ccc(Cl)cc2C1=Cc1cc(Cl)c(O)c(Cl)c1", "assay": "cell-free assay", "setting": "0.5 µM", "quantity": "remaining signal", "result": "89.7%"}
{"SMILES": "Nc1ncnc2occ(-c3ccc(NC(=O)Nc4cc(C(F)(F)F)ccc4F)cc3)c12", "assay": "cell-free assay", "setting": "20 µM", "quantity": "remaining signal", "result": "4.9%"}
{"SMILES": "Cc1ccc(Nc2nccc(N(C)c3ccc4c(C)n(C)nc4c3)n2)cc1S(N)(=O)=O", "assay": "enzyme activity, inhibitor", "setting": "0.3 µM", "quantity": "inhibition", "result": "3%"}
{"SMILES": "CNC(=O)c1cc2c(Oc3ccc(NC(=O)C4(C(=O)Nc5ccc(F)cc5)CC4)cc3)ccnc2cc1OC", "assay": "enzyme activity, inhibitor, radiometric", "setting": "1 µM", "quantity": "inhibition", "result": "89%"}
{"SMILES": "CN1CC(Oc2cnc(C#N)cc2-c2ccn3nc(NC(=O)C4CC4)cc3c2)C1", "assay": "enzyme activity, inhibitor", "setting": "1 µM", "quantity": "inhibition", "result": "8%"}
{"SMILES": "O=C1NC(=O)c2cc(Nc3ccc(F)cc3)c(Nc3ccc(F)cc3)cc21", "assay": "cell-free assay", "setting": "0.5 µM", "quantity": "remaining signal", "result": "92%"}
{"SMILES": "CC1=C(C#N)C(c2ccc3c(c2)c(NC(=O)c2ccccc2C)nn3C)C(C#N)=C(C)N1", "assay": "cell-free assay, competition with immobilised ligand", "setting": "1 µM", "quantity": "remaining binding", "result": "100%"}
{"SMILES": "C[S+]([O-])c1ccc(-c2nc(-c3ccncc3)c(-c3ccc(F)cc3)[nH]2)cc1 (stereo not drawn)", "assay": "cell-free assay", "setting": "0.5 µM", "quantity": "remaining signal", "result": "94.4%"}
{"SMILES": "Cc1cc(NC(=O)c2cccc3cc(-c4cccc5[nH]nc(N)c45)ccc23)ccc1F", "assay": "enzyme activity, inhibitor", "setting": "0.1 µM", "quantity": "activity vs control", "result": "111%"}
{"SMILES": "CC(=O)c1c(NS(C)(=O)=O)c2cc(-c3ccc(Cl)cc3)c(-c3ccc(Cl)cc3Cl)nc2n(C)c1=O", "assay": "cell-free assay, competition with immobilised ligand", "setting": "1 µM", "quantity": "remaining binding", "result": "100%"}
{"SMILES": "CCN(CC)CCNC(=O)c1c(C)[nH]c(/C=C2\\C(=O)Nc3ccc(F)cc32)c1C", "assay": "enzyme activity, inhibitor", "setting": "0.3 µM", "quantity": "inhibition", "result": "4%"}
{"SMILES": "O=C1NC(c2ccccn2)Sc2ccccc21 (stereo not drawn)", "assay": "cell-free assay, competition with immobilised ligand", "setting": "1 µM", "quantity": "remaining binding", "result": "95%"}
{"SMILES": "Cc1sc(C(=O)NC2COC2)cc1-n1cc(NC(=O)Nc2c(F)cccc2Cl)cn1", "assay": "enzyme activity, inhibitor", "setting": "10 µM", "quantity": "remaining activity", "result": "102%"}
{"SMILES": "CCC(=O)N[C@H]1CC[C@@H](C(=O)N(C)c2ccc(-c3nc4ccccc4o3)cc2)C1", "assay": "cell-free assay, competition with immobilised ligand", "setting": "1 µM", "quantity": "remaining binding", "result": "93%"}
{"SMILES": "COc1ccc(COc2ccc(Cc3cnc(N)nc3N)cc2OC)cc1", "assay": "cell-free assay", "setting": "0.5 µM", "quantity": "remaining signal", "result": "99.9%"}
{"SMILES": "CNC(=O)Nc1ccc2c(c1)[C@@]1(CC2)OC(=O)N(CC(=O)N(Cc2ccc(F)cc2)[C@@H](C)C(F)(F)F)C1=O", "assay": "cell-free assay, competition with immobilised ligand", "setting": "1 µM", "quantity": "remaining binding", "result": "87%"}
{"SMILES": "COc1cc(Cl)c(C(=O)N[C@@H](CN[C@H]2CC[C@@H](N)CC2)Cc2ccc(C#N)cc2)cc1-c1ccc(CN[C@H](C)c2ccc(C)cc2)o1", "assay": "enzyme activity, inhibitor", "setting": "1 µM", "quantity": "remaining activity", "result": "137%"}
{"SMILES": "Cc1c[nH]c2nccc(Oc3c(F)cc(Nc4cc(Cl)nc(N)n4)cc3F)c12", "assay": "cell-free assay, competition with immobilised ligand", "setting": "0.1 µM", "quantity": "remaining binding", "result": "96%"}
{"SMILES": "COc1cc2nccc(Oc3ccc(NC(=O)c4c5n(n(-c6ccc(F)cc6)c4=O)CCCC5)cc3)c2cc1OC", "assay": "enzyme activity, inhibitor", "setting": "0.1 µM", "quantity": "inhibition", "result": "26%"}
